Test results published in ChEMBL document CHEMBL3044975, “Hybrid ubiquinone: novel inhibitor of mitochondrial complex I” (Biochim Biophys Acta, 2002).

Columns and labels:
[1] = target: T1, NADH-ubiquinone oxidoreductase chain 1 (Bos taurus, UniProt P03887); experiment: Inhibition of Bos taurus (bovine) mitochondrial complex 1 assessed as reduction in enzyme activity by NADH-DU oxidoreductase assay
Summary of the method: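 Bovine heart submitochondrial particles (SMP) at 30 µg protein/ml. 50 µM decyl ubiquinone is the acceptor. SMP are preincubated with the HU for 5 min, then 50 µM NADH is added. NADH oxidation is read at 340 nm, 30 °C. IC50 from two independent experiments.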

[2] = target: T1, NADH-ubiquinone oxidoreductase chain 1; experiment: Inhibition of Bos taurus (bovine) mitochondrial complex 1 assessed as reduction in enzyme activity by NADH-DB oxidoreductase assay

T1 sequence (P03887 whole entry): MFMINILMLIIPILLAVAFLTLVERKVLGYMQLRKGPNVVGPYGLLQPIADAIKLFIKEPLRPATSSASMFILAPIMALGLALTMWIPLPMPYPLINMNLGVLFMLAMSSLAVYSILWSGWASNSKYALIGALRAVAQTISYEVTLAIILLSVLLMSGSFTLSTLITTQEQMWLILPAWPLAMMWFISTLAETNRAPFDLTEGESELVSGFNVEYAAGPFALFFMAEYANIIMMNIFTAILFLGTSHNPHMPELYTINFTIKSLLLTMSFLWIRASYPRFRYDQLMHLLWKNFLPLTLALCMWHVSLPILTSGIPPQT

Structure (SMILES) | IC50 [1] [nM] | IC50 [2] [nM]
COC1=C(OC)C(=O)C(CN(C)C(=O)c2ccc(Oc3ccc(C(C)(C)C)cc3)cc2)=C(C)C1=O | 88 | 77
COC1=C(OC)C(=O)C(CCCCCCN(C)C(=O)c2ccc(Oc3ccc(C(C)(C)C)cc3)cc2)=C(C)C1=O | 610 | 1100
CN(C)C(=O)c1ccc(Oc2ccc(C(C)(C)C)cc2)cc1 |  | 650
COC1=C(OC)C(=O)C(CCN(C)C(=O)c2ccc(Oc3ccc(C(C)(C)C)cc3)cc2)=C(C)C1=O | 760 | 470
CCCCc1ccc(Oc2ccc(C(=O)N(C)CC3=C(C)C(=O)C(OC)=C(OC)C3=O)cc2)cc1 | 840 | 970
CCCCCCCCCCC(=O)N(C)CC1=C(C)C(=O)C(OC)=C(OC)C1=O | 6200 | 11800
COC1=C(OC)C(=O)C(CNC(=O)c2ccc(Oc3ccc(C(C)(C)C)cc3)cc2)=C(C)C1=O | 530 | 340
C/C=C(\C)[C@H](O)[C@H](C)/C=C(C)/C=C/C/C(C)=C/Cc1nc(OC)c(OC)c(O)c1C [PIERICIDIN A] |  | 3
CCN(CC1=C(C)C(=O)C(OC)=C(OC)C1=O)C(=O)c1ccc(Oc2ccc(C(C)(C)C)cc2)cc1 | 630 | 370
COC1=C(OC)C(=O)C(CC(=O)N(C)c2ccc(Oc3ccc(C(C)(C)C)cc3)cc2)=C(C)C1=O | 2000 | 1800
